# Columns and labels:
# [1] = Selectivity index, ratio of IC50 for rat L6 cells to IC50 for Plasmodium falciparum 3D7 asexual blood stages; format: toxicity, cell-based; settings: read-out: Ratio IC50
# How it was run: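 Selectivity index calculated as L6 cytotoxicity IC50 divided by P. falciparum 3D7 IC50, using unrounded cytotoxicity values.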
# Plasmodium falciparum [2] = assay: Antiplasmodial activity against Plasmodium falciparum Dd2 asexual blood stages after 3 days by HRP2 detection based ELISA method; format: functional, organism-based; settings: Dd2, 72 h
# How it was run: (§1)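 HRP2-based growth inhibition of P. falciparum asexual blood stages, 3D7 (chloroquine-sensitive) or Dd2 (multidrug-resistant). IC50 from 12 serial dilutions. Mean of at least two independent experiments, each run in duplicate.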
# Plasmodium falciparum [3] = assay: Antiplasmodial activity against Plasmodium falciparum 3D7 asexual blood stages after 3 days by HRP2 detection based ELISA method; format: functional, organism-based; settings: 3D7, 72 h; how it was run: as §1
# L6 = assay: Cytotoxicity against rat L6 cells after 72 hrs by alamar blue assay; format: cell-based; settings: L6, 72 h
# Plasmodium falciparum [4] = assay: Gametocytocidal activity against transgenic Plasmodium falciparum NF54-pfs16-GFP late stage gametocytes after 72 hrs by mitotracker red CM-H2XRos dye based confocal imaging assay; format: functional, organism-based; settings: NF54, 72 h
# How it was run: (§2)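 Late-stage gametocytes stained with MitoTracker Red, imaged, and scored by viable elongated MTR-positive morphology. % inhibition set relative to a puromycin 100% inhibition control. Compounds in 4% DMSO, top concentration 120 or 40 μM. IC50 from 21 serial dilutions. Mean of two independent experiments, each in duplicate.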
# [5] = Plasma concentration in Plasmodium berghei infected mouse at 50 mg/kg, po dosed once daily for 4 days on 4, 24, 48 and 72 hrs post infection and measured 1 hr post dose by HPLC-MS/MS method; format: ADME, organism-based; parameters: dose 50 mg/kg, route oral
# How it was run: (§3)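 P. berghei-infected mice (n = 3 per group) given oral doses in 70/30 Tween 80/ethanol diluted 10× with water, at 4, 24, 48 and 72 h postinfection. Plasma drug levels (ng/mL) measured at 1, 4 and 24 h after oral treatment.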
# [6] = Plasma concentration in Plasmodium berghei infected mouse at 50 mg/kg, po dosed once daily for 4 days on 4, 24, 48 and 72 hrs post infection and measured 4 hrs post dose by HPLC-MS/MS method; format: ADME, organism-based; parameters: dose 50 mg/kg, route oral; how it was run: as §3
# [7] = Plasma concentration in Plasmodium berghei infected mouse at 50 mg/kg, po dosed once daily for 4 days on 4, 24, 48 and 72 hrs post infection and measured 24 hrs post dose by HPLC-MS/MS method; format: ADME, organism-based; parameters: dose 50 mg/kg, route oral; how it was run: as §3
# Plasmodium berghei [8] = assay: Antiplasmodial activity against Plasmodium berghei infected in mouse assessed as reduction in parasitemia level at 50 mg/kg, po dosed once daily for 4 days on 4, 24, 48 and 72 hrs post infection and measured on day 4; format: functional
# How it was run: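 Peters 4-day test in P. berghei-infected mice, n = 3 per group. 50 mg/kg given orally once daily at 4, 24, 48 and 72 h postinfection. Dosed as a solution or suspension in 70/30 Tween 80/ethanol diluted 10× with water. Parasitemia read from blood taken on day 4 (96 h postinfection), expressed as % reduction versus an infected untreated control.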
# Plasmodium berghei [9] = assay: Antiplasmodial activity against Plasmodium berghei infected in mouse assessed as […] in mouse survival at 50 mg/kg, po dosed once daily for 4 days on 4, 24, 48 and 72 hrs post infection and measured on day 4 (reference value: 4 days); format: functional
# How it was run: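 Standard Peters 4-day test in P. berghei-infected mice (n = 3 per group), dosed orally at 4, 24, 48 and 72 h post-infection. Compound was dissolved or suspended in 70/30 Tween 80/ethanol and diluted 10× with water. Blood for parasitemia was taken on day 4 (96 h). Survival was given as mean days, with parasite-free at day 30 taken as cure. Untreated infected controls were euthanized on day 4.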
# Plasmodium falciparum [10] = assay: Gametocytocidal activity against transgenic Plasmodium falciparum NF54-pfs16-GFP late stage gametocytes at 40 uM after 72 hrs by mitotracker red CM-H2XRos dye based confocal imaging assay; format: functional; settings: NF54, 72 h; how it was run: as §2
# Mus musculus [11] = assay: Toxicity in Plasmodium berghei infected mouse assessed as mouse mortality level at 50 mg/kg, po dosed once daily for 4 days on 4, 24, 48 and 72 hrs post infection; format: organism-based; parameters: dose 50 mg/kg, route oral; settings: in vivo
# How it was run: (§4)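 P. berghei-infected mice (n = 3 per group) received four oral doses at 4, 24, 48 and 72 h post-infection. Vehicle was 70/30 Tween 80/ethanol diluted 10× with water. Mice were watched for acute toxicity signs: death, changes in general behaviour, and changes in physiological activities.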
# Mus musculus [12] = assay: Toxicity in Plasmodium berghei infected mouse assessed as changes in physiological activities at 50 mg/kg, po dosed once daily for 4 days on 4, 24, 48 and 72 hrs post infection; format: organism-based; parameters: dose 50 mg/kg, route oral; settings: in vivo; how it was run: as §4
# Mus musculus [13] = assay: Toxicity in Plasmodium berghei infected mouse assessed as changes in general behaviors at 50 mg/kg, po dosed once daily for 4 days on 4, 24, 48 and 72 hrs post infection; format: organism-based; parameters: dose 50 mg/kg, route oral; settings: in vivo; how it was run: as §4
# Plasmodium falciparum [14] = assay: Gametocytocidal activity against transgenic Plasmodium falciparum NF54-pfs16-GFP late stage gametocytes at 120 uM after 72 hrs by mitotracker red CM-H2XRos dye based confocal imaging assay; format: functional; settings: NF54, 72 h; how it was run: as §2
SMILES,IC50 (Plasmodium falciparum [2]),IC50 (Plasmodium falciparum [3]),selectivity ratio [1],IC50 (L6),further results
N/C(=N\N=C\c1ccccc1)C(O)c1cccc2ccccc12 (stereo not drawn),3900 nM,3000 nM,100,300000 nM,–
N/C(=N\N=C\c1ccccc1)C(O)c1ccc2ccccc2c1 (stereo not drawn),> 10000 nM,> 10000 nM,–,–,–
N/C(CC(O)c1cccc2ccccc12)=N\N=C\c1ccc(F)cc1 (stereo not drawn),200 nM,60 nM,321,19000 nM,IC50 (Plasmodium falciparum [4]): 780 nM; concentration at 1 h [5]: 316 ng/mL; concentration at 4 h [6]: 145 ng/mL; concentration at 24 h [7]: < 5 ng/mL; inhibition in vivo at 50 mg/kg (Plasmodium berghei [8]): 40%; MSD (Plasmodium berghei [9]): 6.7 days
N/C(CC(O)c1cccc2ccccc12)=N\N=C\c1cccnc1 (stereo not drawn),1100 nM,2700 nM,8,22000 nM,–
C/C(=N\N=C(/N)CC(O)c1cccc2ccccc12)c1ccc(F)cc1 (stereo not drawn),740 nM,400 nM,86,34000 nM,–
N/C(CC(O)c1ccc2ccccc2c1)=N\N=C\c1ccc(C(F)(F)F)cc1 (stereo not drawn),> 10000 nM,> 10000 nM,–,–,–
CCOc1cc(/C=N/N=C(\N)CC(O)c2ccc3ccccc3c2)ccc1O (stereo not drawn),1300 nM,1100 nM,71,78000 nM,–
N/C(CC(O)c1ccc2ccccc2c1)=N\N=C\c1ccc(F)cc1 (stereo not drawn),2500 nM,2000 nM,> 149,> 298000 nM,inhibition at 40 µM (Plasmodium falciparum [10]): 25%
N/C(CC(O)c1ccc2ccccc2c1)=N\N=C\c1ccc(F)cc1F (stereo not drawn),> 10000 nM,4000 nM,23,93000 nM,–
N/C(CC(O)c1ccc2ccccc2c1)=N\N=C\c1cccnc1 (stereo not drawn),> 10000 nM,> 10000 nM,–,–,–
N/C(CC(O)c1ccc2ccccc2c1)=N\N=C\c1ccco1 (stereo not drawn),> 10000 nM,> 10000 nM,–,–,–
N/C(CC(O)c1cc2ccccc2c2ccccc12)=N\N=C\c1ccc(F)cc1 (stereo not drawn),11 nM,8.3 nM,1890,16000 nM,Activity (Mus musculus [11]): Non-toxic; IC50 (Plasmodium falciparum [4]): 370 nM; Activity (Mus musculus [12]): Non-toxic; concentration at 1 h [5]: 4690 ng/mL; Activity (Mus musculus [13]): Non-toxic; concentration at 4 h [6]: 3100 ng/mL; concentration at 24 h [7]: 86.1 ng/mL; inhibition in vivo at 50 mg/kg (Plasmodium berghei [8]): 99.6%; MSD (Plasmodium berghei [9]): 10 days
"O[C@@H](c1cc(C(F)(F)F)nc2c(C(F)(F)F)cccc12)[C@H]1CCCCN1 (relative stereo) [(S,R)-MEFLOQUINE]",–,–,–,4500 nM,IC50 (Plasmodium falciparum [4]): 100 nM
C[C@H]1[C@H](OC(=O)CCC(=O)O)O[C@@H]2O[C@@]3(C)CC[C@H]4[C@H](C)CC[C@@H]1[C@@]24OO3 [ARTESUNATE],2 nM,–,–,24000 nM,IC50 (Plasmodium falciparum [4]): 44 nM
CCN(CC)CCCC(C)Nc1ccnc2cc(Cl)ccc12 (stereo not drawn) [CHLOROQUINE],–,–,–,78000 nM,inhibition at 120 µM (Plasmodium falciparum [14]): 44%
COc1cc([C@@H]2c3cc4c(cc3[C@H](O)[C@H]3COC(=O)[C@H]23)OCO4)cc(OC)c1OC [PODOFILOX],8300 nM,9200 nM,0.0016,9.7 nM,–

# The next lines start with results.
IC50 (Plasmodium falciparum [2]),IC50 (Plasmodium falciparum [3]),SMILES,selectivity ratio [1],IC50 (L6),further results
240 nM,100 nM,N/C(CC(O)c1cccc2ccccc12)=N\N=C\c1ccccc1 (stereo not drawn),170,17000 nM,–
62 nM,190 nM,Cc1ccc(/C=N/N=C(\N)CC(O)c2cccc3ccccc23)cc1 (stereo not drawn),36,6800 nM,–
300 nM,110 nM,N/C(CC(O)c1cccc2ccccc12)=N\N=C\c1ccc(C(F)(F)F)cc1 (stereo not drawn),234,26000 nM,–
210 nM,83 nM,COc1ccc(/C=N/N=C(\N)CC(O)c2cccc3ccccc23)cc1 (stereo not drawn),76,6300 nM,–
450 nM,250 nM,CCOc1cc(/C=N/N=C(\N)CC(O)c2cccc3ccccc23)ccc1O (stereo not drawn),17,4200 nM,–
94 nM,91 nM,N/C(CC(O)c1cccc2ccccc12)=N\N=C\c1cccc(Br)c1 (stereo not drawn),43,3900 nM,–
190 nM,190 nM,N/C(CC(O)c1cccc2ccccc12)=N\N=C\c1ccc(F)cc1F (stereo not drawn),22,4200 nM,–
550 nM,180 nM,N/C(CC(O)c1cccc2ccccc12)=N\N=C\c1ccc(F)c(F)c1 (stereo not drawn),95,17000 nM,–
190 nM,250 nM,N/C(CC(O)c1cccc2ccccc12)=N\N=C\c1ccc(Cl)c(Cl)c1 (stereo not drawn),63,16000 nM,–
380 nM,510 nM,N/C(CC(O)c1cccc2ccccc12)=N\N=C\c1ccco1 (stereo not drawn),284,145000 nM,–
610 nM,240 nM,CCC/C(=N\N=C(/N)CC(O)c1cccc2ccccc12)c1ccccc1 (stereo not drawn),120,29000 nM,–
380 nM,540 nM,Cc1ccc(/C=N/N=C(\N)CC(O)c2ccc3ccccc3c2)cc1 (stereo not drawn),190,103000 nM,–
620 nM,380 nM,COc1ccc(/C=N/N=C(\N)CC(O)c2ccc3ccccc3c2)cc1 (stereo not drawn),182,69000 nM,–
700 nM,1900 nM,N/C(CC(O)c1ccc2ccccc2c1)=N\N=C\c1ccc(Cl)c(Cl)c1 (stereo not drawn),52,100000 nM,–
28 nM,16 nM,N/C(CC(O)c1cc2ccccc2c2ccccc12)=N\N=C\c1ccccc1 (stereo not drawn),383,6100 nM,IC50 (Plasmodium falciparum [4]): 180 nM

# Source: ChEMBL document CHEMBL3351566, “Blood schizontocidal and gametocytocidal activity of 3-hydroxy-N'-arylidenepropanehydrazonamides: a new class of antiplasmodial compounds” (J Med Chem, 2014)
